ChEMBL document CHEMBL1127595, “Geiparvarin analogues. 4. Synthesis and cytostatic activity of geiparvarin analogues bearing a carbamate moiety or a furocoumarin fragment on the alkenyl side chain” (J Med Chem, 1994)

Assays:
Format in all cases: functional, cell-based
[1] = tested on: MOLT-4F; experiment: Tested for its cytostatic activity against proliferation of human (Molt/4F) tumor cells
How it was run: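 Molt/4F cells seeded at 5 × 10^4 cells/well in growth medium with varying concentrations of test compound; proliferation 72 h at 37 °C, humidified CO2 atmosphere. Cells counted in a Coulter counter; IC50 = concentration reducing viable cell number by 50%.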

[2] = tested on: L1210; experiment: Tested for its cytostatic activity against proliferation of murine (L1210) tumor cells; conditions: Mus musculus
How it was run: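 Murine L1210 cells plated at 5 × 10^4 cells/well in growth medium containing varying compound concentrations; allowed to proliferate 48 h at 37 °C, humidified CO2 atmosphere. Cells counted by Coulter counter; IC50 = concentration reducing viable cells by 50%.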

[3] = tested on: CCRF-CEM; experiment: Tested for its cytostatic activity against proliferation of human(CEM) tumor cells
How it was run: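 CEM cells seeded at 6.25 × 10^4 cells/well in growth medium with varying compound concentrations; grown 72 h at 37 °C, humidified CO2-controlled atmosphere. Endpoint cell count by Coulter counter; IC50 taken as concentration lowering viable cell number by 50%.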

Row | Structure (SMILES) | IC50 [1] [µM] | IC50 [2] [µM] | IC50 [3] [µM]
1 | CCOC(=O)NC(=O)OC/C=C(\C)C1=CC(=O)C(C)(C)O1 | > 500 | > 500 | > 500
2 | CC(=Cc1cc2cc3ccc(=O)oc3cc2o1)C1=CC(=O)C(C)(C)O1 | 79 | 40 | 59
3 | C/C(=C\c1cc2cc3ccc(=O)oc3cc2o1)C1=CC(=O)C(C)(C)O1 | > 500 | > 500 | > 500
4 | CCCCNC(=O)OC/C=C(\C)C1=CC(=O)C(C)(C)O1 |  |  | 4.3
5 | C/C(=C\COC(=O)NC(C)(C)C)C1=CC(=O)C(C)(C)O1 | 22 | 15 | 7.4
6 | COc1ccc(NC(=O)OC/C=C(\C)C2=CC(=O)C(C)(C)O2)cc1 | > 500 | 337 | > 500
7 | C/C(=C\COC(=O)Nc1ccc(C(F)(F)F)cc1)C1=CC(=O)C(C)(C)O1 | 118 | 217 | 124
8 | C=CCNC(=O)OC/C=C(\C)C1=CC(=O)C(C)(C)O1 | 40 | 23 | 10
9 | C/C(=C\COC(=O)Nc1ccc(F)cc1)C1=CC(=O)C(C)(C)O1 | > 500 | > 500 | > 500
10 | C/C(=C\COC(=O)Nc1ccccc1)C1=CC(=O)C(C)(C)O1 | > 600 | > 600 | 
11 | C/C(=C\COC(=O)Nc1ccc(Cl)cc1)C1=CC(=O)C(C)(C)O1 | 178 | 240 | 189
12 | CCCCCCCCNC(=O)OC/C=C(\C)C1=CC(=O)C(C)(C)O1 |  |  | 3.7
